Consider 16 compounds from ChEMBL document CHEMBL1149473, “Anti-AIDS agents 69. Moronic acid and other triterpene derivatives as novel potent anti-HIV agents” (J Med Chem, 2006).

The term IC50 denotes the concentration at which inhibition is half-maximal. One may read the EC50 as the midpoint of the concentration-response curve. High values mean a less potent agent, low ones a more potent agent.

Structures are written as SMILES. Activity calls are given as the source filed them. The calls are words filed in the database; no cut-off is given here.

Data set [1] has as its system H9. The experiment in a line: Cytotoxicity against human H9 lymphocytes. In kind it is functional, cell-based. The procedure, abridged:
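Mock-infected H9 cells were treated in parallel with the antiviral plates under identical conditions, without virus, and were read by XTT on day 6. IC50 = concentration toxic to 50% of mock-infected cells.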

In data set [2] the test system is H9. Description: Antiviral activity against HIV1 3B in H9 lymphocytes. It is filed as functional, cell-based. To be noted: for EC50: Homo sapiens. In a few lines:
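HIV-1 IIIB isolate (125 TCID50) added to H9 cells at 3 × 10⁵ cells/mL in RPMI 1640 with 10% fetal calf serum and L-glutamine, 37 °C, 5% CO2. Media replaced on days 1 and 4 postinfection. Supernatant p24 antigen capture on day 6. EC50 = concentration suppressing replication by 50%. AZT run as positive control each experiment.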

Data set [3] is described as follows: Therapeutic index, IC50 for H9/EC50 for HIV 3B. To be noted: human, H9 cells; read-out: Ratio IC50/EC50. In kind it is cell-based. The procedure, abridged: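 Therapeutic index is IC50 divided by EC50. IC50 is the XTT toxicity in mock-infected H9 cells. EC50 is the 50% suppression of p24 in HIV-1 IIIB-infected H9 cells at day 6.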
Data set [4] relates to MT4. Description: Antiviral activity against HIV1 NL4-3 in MT4 cells. In kind it is functional, cell-based. As to conditions: for EC50: Homo sapiens, NL4-3, MT4. In a few lines: (§1)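 MT4 cells were infected with HIV-1 at MOI 0.01 using the strain named in the line. NL4-3 is a T-cell adapted X4 wild-type virus. PI-R is M46I/L63P/V82T/I84V, resistant to multiple protease inhibitors. Supernatants were collected on day 4 postinfection for p24 ELISA. EC50 = concentration inhibiting replication by 50%.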

Data set [5] deals with MT4. The experiment in a line: Cytotoxicity against human MT4 cells. It is filed as functional, cell-based. The procedure, abridged:
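Cytotoxicity was measured in MT4 cells and given as IC50, the concentration decreasing viable cell number by 50%.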

Data set [6] deals with MT4. The experiment in a line: Antiviral activity against HIV1 NL4-3 replication in human MT4 cells. In kind it is functional, cell-based. To be noted: NL4-3, MT4. In a few lines: as §1
Data set [7] relates to MT4. The experiment in a line: Antiviral activity against HIV1 PI-R replication in human MT4 cells. In kind it is functional, cell-based. In a few lines: as §1
For data set [8], the system named is MT4. Description: Antiviral activity against HIV1 FHR2 replication in MT4 cells. It is filed as functional, cell-based. To be noted: Homo sapiens. In a few lines: as §1
A short description of data set [9]: Inhibition of membrane fusion between HIV1 NL4-3 envelope gene expressing COS cells and TZM cells. In kind it is functional, cell-based. In a few lines:
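COS cells were electroporated with pSRHS carrying the HIV-1 NL4-3 envelope genes (2 µg per 10⁶ cells, 950 µF, 150 V) and cultured 1 day. They were then mixed with TZM cells (10⁴ COS : 10 × 10⁴ TZM) with compound at various concentrations, 37 °C, 24 h. Luciferase read-out. EC50 = 50% inhibition of envelope-mediated fusion.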

Data set [10] is described as follows: Cytotoxicity against COS-TZM fused cells. It is filed as functional, cell-based. In a few lines: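 Cytotoxicity was determined as IC50 in a one-day assay, matching the fusion assay duration. The highest concentration tested was 10 µg/mL.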
Data set [11] can be described thus: Therapeutic index, IC50 for MT-4/EC50 for HIV1 NL4-3. As to conditions: human, MT-4 cells.
Data set [12] relates to MT4. Description: Cytotoxicity against human MT4 cells at 5 uM. In kind it is functional, cell-based.
The subject of data set [13] is MT4. The experiment in a line: Antiviral activity against HIV1 FHR2 replication in MT4 cells at 5 uM. In kind it is functional, cell-based.

Compound `C[C@H]1[C@H](C)CC[C@]2(C(=O)O)CC[C@]3(C)C(=CC[C@@H]4[C@@]5(C)CC[C@H](OC(=O)CC(C)(C)CC(=O)O)C(C)(C)[C@@H]5CC[C@]43C)[C@H]12` came in with an IC50 in the data set on H9 [1] of 28500 nM. In the data set with H9 [2], the response was half-maximal at 680 nM (EC50). Moreover, the selectivity ratio in [3] was 42. Further, the outcome in the data set on MT4 [4] was inactive.

Take `CC(C)C[C@@H](CO)NC(=O)[C@]12CCC(C)(C)C=C1[C@H]1CC[C@@H]3[C@@]4(C)CC[C@H](OC(=O)CC(C)(C)C(=O)O)C(C)(C)[C@@H]4CC[C@@]3(C)[C@]1(C)CC2`: the IC50 in the data set with H9 [1] is greater than 42700 nM; in the data set on MT4 [5], 23500 nM; in [10], greater than 14600 nM. Besides, the EC50 in the data set on H9 [2] worked out at 17 nM; with MT4 [4], 45 nM; in the data set with MT4 [6], 45 nM; in the data set with MT4 [7], 88 nM; in the data set on MT4 [8], 2780 nM; in data set [9] it was 5850 nM. The figures for the selectivity ratio in data set [3] and in data set [11] were greater than 2500 and 522, respectively.

For `CC(C)C[C@H](NC(=O)[C@@]1(C)CC[C@]2(C)CC[C@]3(C)C(=CC(=O)[C@@H]4[C@@]5(C)CC[C@H](OC(=O)CC(C)(C)C(=O)O)C(C)(C)[C@@H]5CC[C@]43C)[C@@H]2C1)C(=O)O`, the result in the data set with H9 [2] and in the data set with MT4 [4] was inactive.

As to `CC1(C)C=C2[C@H]3CC[C@@H]4[C@@]5(C)CC[C@H](OC(=O)CC(C)(C)C(=O)O)C(C)(C)[C@@H]5CC[C@@]4(C)[C@]3(C)CC[C@@]2(C(=O)NCCCCCCCCCCC(=O)O)CC1`, the 50% inhibitory concentration (IC50) was 24000 nM in the data set on H9 [1], 19500 nM in the data set on MT4 [5] and greater than 13000 nM in data set [10]. The concentration giving a half-maximal response (EC50) in the data set on H9 [2] came to 7 nM; in the data set on MT4 [4], 110 nM; in data set [9], 5210 nM. Also, the values for the selectivity ratio in [3] and in [11] were 3400 and 177, respectively.

As for `C=C(C)[C@@H]1CC[C@]2(C(=O)N[C@@H](CC(C)C)C(=O)O)CC[C@]3(C)[C@H](CC[C@@H]4[C@@]5(C)CC[C@H](OC(=O)CC(C)(C)C(=O)O)C(C)(C)[C@@H]5CC[C@]43C)[C@@H]12`, in the data set with MT4 [5], the IC50 was found to be 12200 nM. Also, the concentration for a half-maximal effect (EC50) with MT4 [4] was 10 nM; in the data set on MT4 [6] it was 10 nM; in the data set with MT4 [7], 6 nM; in the data set with MT4 [8] it was 50 nM. In addition, in [11], the selectivity ratio was greater than 1220.

Turning to `C[C@H]1[C@H](C)CC[C@]2(C(=O)O)CC[C@]3(C)C(=CC[C@@H]4[C@@]5(C)CC[C@H](OC(=O)CC(C)(C)C(=O)O)C(C)(C)[C@@H]5CC[C@]43C)[C@H]12`, the IC50 with H9 [1] is 28500 nM; in the data set with MT4 [5], 21000 nM. Moreover, the EC50 in the data set with H9 [2] stood at 79 nM; with MT4 [4] it was 8300 nM. Moreover, the selectivity ratio in [3] was found to be 360; in data set [11] it was 2.5.

As to `CC(C)C[C@H](NC(=O)[C@]12CCC(C)(C)C=C1[C@H]1CC[C@@H]3[C@@]4(C)CC[C@H](OC(=O)CC(C)(C)C(=O)O)C(C)(C)[C@@H]4CC[C@@]3(C)[C@]1(C)CC2)C(=O)O`, the IC50 is greater than 42700 nM in the data set on H9 [1], 22500 nM in the data set with MT4 [5] and greater than 14300 nM in data set [10]. In addition, the half-maximal effective concentration (EC50) with H9 [2] was determined as 15.6 nM; in the data set on MT4 [4], 8.5 nM; with MT4 [6] it was 8.5 nM; in the data set with MT4 [7], 21 nM; in the data set with MT4 [8] it was 130 nM; in data set [9], 3580 nM. The values for the selectivity ratio in [3] and in data set [11] were greater than 2740 and 2650, respectively.

Take `CC1(C)C=C2[C@H]3CC[C@@H]4[C@@]5(C)CC[C@H](OC(=O)C(C)(C)CC(=O)O)C(C)(C)[C@@H]5CC[C@@]4(C)[C@]3(C)CC[C@@]2(C(=O)NCCCCCCCCCCC(=O)O)CC1`: in the data set on H9 [1], the IC50 is greater than 32600 nM. Also, the EC50 in the data set with H9 [2] worked out at 9300 nM. In addition, in data set [3], the selectivity ratio was greater than 3.5. Moreover, the outcome with MT4 [4] was inactive.

`Cc1cn([C@H]2C[C@H](N=[N+]=[N-])[C@@H](CO)O2)c(=O)[nH]c1=O` [ZIDOVUDINE]: the IC50 in the data set on MT4 [5] is greater than 37500 nM. Further, the results for the EC50 with MT4 [6], in the data set on MT4 [7] and in the data set on MT4 [8] were 13 nM, 19 nM and 19 nM, respectively.

With `CC1(C)CC[C@]2(C(=O)O)CC[C@]3(C)C(=CC[C@@H]4[C@@]5(C)CC[C@H](OC(=O)CC(C)(C)C(=O)O)C(C)(C)[C@@H]5CC[C@]43C)[C@@H]2C1`, the values for the IC50 in the data set with H9 [1] and in the data set on MT4 [5] were greater than 42700 nM and 20200 nM, respectively. Also, the EC50 with H9 [2] worked out at 320 nM; in the data set with MT4 [4], 8300 nM. In addition, the selectivity ratio in data set [3] was greater than 133; in [11], 2.4.

For the compound `C=C(C)[C@@H]1CC[C@]2(C(=O)NCCCCCCCC(=O)N[C@@H](CC(C)C)[C@H](O)CC(=O)O)CC[C@]3(C)[C@H](CC[C@@H]4[C@@]5(C)CC[C@H](O)C(C)(C)[C@@H]5CC[C@]43C)[C@@H]12`, in data set [9], the 50% effective concentration (EC50) was determined as 8.6 nM. In data set [10], this compound showed a half-maximal inhibitory concentration (IC50) greater than 13200 nM.

As to `C=C(C)[C@@H]1CC[C@]2(C(=O)O)CC[C@]3(C)[C@H](CC[C@@H]4[C@@]5(C)CC[C@H](OC(=O)CC(C)(C)C(=O)O)C(C)(C)[C@@H]5CC[C@]43C)[C@@H]12` [BEVIRIMAT], the IC50 is greater than 42800 nM with H9 [1], greater than 5000 nM in the data set with MT4 [12] and greater than 17100 nM in data set [10]. Further, the EC50 with H9 [2] was 7 nM; in the data set with MT4 [4], 96 nM; with MT4 [6], 96 nM; with MT4 [7] it was 430 nM; in [9], greater than 17100 nM. The selectivity ratio in data set [3] was greater than 6250; in [11], greater than 52. In the data set on MT4 [13], the result was inactive.

On to `C=C(C)[C@@H]1CC[C@]2(C(=O)NCCCCCCCCCCC(=O)O)CC[C@]3(C)[C@H](CC[C@@H]4[C@@]5(C)CC[C@H](OC(=O)CC(C)(C)C(=O)O)C(C)(C)[C@@H]5CC[C@]43C)[C@@H]12`, for which the half-inhibitory concentration (IC50) in the data set on MT4 [5] was determined as 11000 nM. Also, the EC50 in the data set with MT4 [4] turned out to be 7 nM. The selectivity ratio in [11] was determined as 1570.

Consider `CC(C)(CC(=O)O[C@H]1CC[C@]2(C)[C@H]3C(=O)C=C4[C@@H]5C[C@@](C)(C(=O)O)CC[C@]5(C)CC[C@@]4(C)[C@]3(C)CC[C@H]2C1(C)C)C(=O)O`, for which the outcome with H9 [2] and in the data set on MT4 [4] was inactive.

`CC(C)(CC(=O)O)CC(=O)O[C@H]1CC[C@]2(C)[C@H]3CC=C4[C@@H]5CC(C)(C)CC[C@]5(C(=O)O)CC[C@@]4(C)[C@]3(C)CC[C@H]2C1(C)C`: the result in the data set with H9 [2] and in the data set on MT4 [4] was inactive.

Consider `C=C(C)[C@@H]1CC[C@]2(C)CC[C@]3(C)[C@H](CC[C@@H]4[C@@]5(C)CC[C@H](OC(=O)CC(C)(C)C(=O)O)C(C)(C)[C@@H]5CC[C@]43C)[C@@H]12`, for which the values for the IC50 in the data set with H9 [1] and with MT4 [5] were greater than 45100 nM and greater than 36100 nM, respectively. Also, the results for the concentration giving a half-maximal response (EC50) in the data set with H9 [2] and with MT4 [4] were 2600 nM and 21600 nM, respectively. Further, the results for the selectivity ratio in [3] and in data set [11] were greater than 17.2 and greater than 1.7, respectively.
